Experimental data: article PMC5316514 (Clinical cancer research : an official journal of the …, 2016)
Where “and” joins values, the source holds several entries; their conditions need not be identical. Equal values may be shown once. Entries after “also recorded” stand apart in the source; their conditions may differ.

Columns and labels:
[1] = system: PDE4; conditions: cited from earlier work
[2] = Safety / adverse events; assay type: in vivo, human
Procedure, shortened: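 Ten patients received 21-day cycles of oral roflumilast 500 mcg daily. Prednisone 60 mg/m2 PO daily was added on days 8–14 of cycle 1 (maximum 100 mg daily) and on days 1–7 of later cycles. Incidence, severity, relationship and type of adverse events during treatment and follow-up were graded by NCI CTCAE version 4.03.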

[3] = system: relapsed/refractory B cell malignancies; assay: Clinical response and days in trial, phase Ib trial; assay type: in vivo, human; conditions: roflumilast plus prednisone
Procedure, shortened: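 Cycles lasted 21 days, with oral roflumilast 500 mcg daily throughout. Prednisone 60 mg/m2 PO daily was given on days 8–14 in cycle 1 (maximum 100 mg daily) and on days 1–7 in later cycles. Response was scored by International Working Group revised criteria for each disease.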

[4] = system: PI3K; assay: PI3K activity; assay type: in vivo, human
[5] = system: AKT; assay: AKT phosphorylation; assay type: in vivo, human; conditions: 5 of 8 patients; roflumilast single agent, day 8 vs day 0, PBMC, western blot
[6] = system: B cell lymphoma; conditions: murine model of B cell lymphoma; cited from earlier work
[7] = roflumilast 500 mcg PO daily plus prednisone, 10 patients
[8] = individual patient (UPN, diagnosis in the row)
[9] = individual patient, PI3K/AKT non-suppressors
[10] = individual patient, PI3K/AKT suppressors

O=C(Nc1c(Cl)c[n+]([O-])cc1Cl)c1ccc(OC(F)F)c(OCC2CC2)c1 [roflumilast N-oxide]
IC50 for inhibition of PDE4 [1]: 0.8 ng/mL

O=C(Nc1c(Cl)cncc1Cl)c1ccc(OC(F)F)c(OCC2CC2)c1 [roflumilast]
transitory episode of suicidal ideation, patients ([2]; UPN#10, end of first cycle, resolved upon cessation of study drug): One patient
transient ≥ grade 2 neutropenia, patients ([2]; roflumilast 500 mcg PO daily plus prednisone, 3 of 10 patients): 30%
grade 4 events [2, 7]: no grade 4 events
incidence of most common ≥Grade 2 treatment-related AEs (fatigue, anorexia, neutropenia), all causality [2, 7]: ≥ 25%
tolerability of treatment [2, 7]: generally well tolerated
partial response or stable disease, share of evaluable patients ([3]; 6 of nine evaluable patients): 66%
average days in trial, true PI3K/AKT suppressor profile ([3]; clinically evaluable patients): 156 days
average days in trial, without PI3K/AKT suppression ([3]; clinically evaluable patients): 91 days
days in trial, range, true PI3K/AKT suppressor profile ([3]; clinically evaluable patients): 49 to 315 days
days in trial, range, without PI3K/AKT suppression ([3]; clinically evaluable patients): 28 to 139 days
partial response or stable disease in PI3K/AKT suppressor group ([3]; four of five patients): 80%
Best response [3, 8]: Stable disease; also recorded: Withdrawn; also recorded: Progressed; also recorded: Partial response
days in trial (second figure of No of cycles/days in trial) [3, 8]: 4 / 105 days and 4 / 98 days and 1 / 29 days and 2 / 46 days and 8 / 190 days and 13 / 315 days and 2 / 49 days and 1 / 28 days and 5 / 139 days and 5 / 127 days
Best response [3, 9]: Stable disease; also recorded: Progressed
Days on trial [3, 9]: 139 days and 105 days and 29 days and 28 days
Best response [3, 10]: Stable disease; also recorded: Partial response; also recorded: Progressed
Days on trial [3, 10]: 190 days and 315 days and 49 days and 127 days and 98 days
patients with early progression (during first or second cycle) ([3]; of nine evaluable patients): 3 patients
days in trial until progression, death or withdrawn consent, range [3]: 28 to 315 days
median number of days in trial until progression, death or withdrawn consent [3]: 105 days
average days in trial, patients of Hispanic origin ([3]; p=0.08 vs non-Hispanic): 193 days
PI3K suppression in non-PI3K/AKT suppressors ([4]; n=4, no pAKT suppression, day 8 vs day 0, PBMC): < 25%
patients with significantly suppressed PI3K activity, number of evaluated ([4]; roflumilast 500 mcg PO daily single agent, day 8 vs day 0, PBMC): 7 of the 9
patients evaluated with significantly suppressed PI3K activity ([4]; roflumilast as single agent, 7 days, PBMC): 77%
samples with marked suppression of pAKT (T308) levels [5]: 62.5%
IC50 for inhibition of PDE4 [1]: 0.3 ng/mL
survival [6]: improved
tumor burden [6]: significantly suppressed
